According to ChEMBL document CHEMBL1129379, “Heterocyclic ureas: inhibitors of acyl-CoA:cholesterol O-acyltransferase as hypocholesterolemic agents” (J Med Chem, 1996):
pIC50: −log10 of the molar value.

Columns and labels:
[1] = biological target: T1, Sterol O-acyltransferase 1 (Rattus norvegicus) (UniProt O70536); assay: Percent change in plasma total cholesterol in an acute cholesterol-fed rat model of hypercholesterolemia, dose at 30 mg/kg; format: functional, organism-based; set-up: dose 30 mg/kg
T1 sequence (whole entry): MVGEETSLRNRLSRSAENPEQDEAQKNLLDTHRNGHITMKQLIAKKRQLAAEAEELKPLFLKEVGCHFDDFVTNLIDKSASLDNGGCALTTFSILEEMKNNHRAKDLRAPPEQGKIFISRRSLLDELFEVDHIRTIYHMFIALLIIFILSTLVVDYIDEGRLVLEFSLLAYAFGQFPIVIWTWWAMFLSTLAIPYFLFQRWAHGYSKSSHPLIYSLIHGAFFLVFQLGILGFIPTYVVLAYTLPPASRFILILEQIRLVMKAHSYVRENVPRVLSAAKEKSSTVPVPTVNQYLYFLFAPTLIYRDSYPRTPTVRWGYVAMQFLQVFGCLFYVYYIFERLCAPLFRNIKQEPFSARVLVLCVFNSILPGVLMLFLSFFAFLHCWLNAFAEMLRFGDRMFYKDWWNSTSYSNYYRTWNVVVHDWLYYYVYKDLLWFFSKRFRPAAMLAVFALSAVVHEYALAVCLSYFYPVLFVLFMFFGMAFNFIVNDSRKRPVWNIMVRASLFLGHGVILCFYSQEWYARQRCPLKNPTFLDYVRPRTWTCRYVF

[2] = biological target: O-acyltransferase (Oryctolagus cuniculus, UniProt G1SFD9); assay: (§1) Acyl coenzyme A:cholesterol acyltransferase 1 inhibition in vitro measured in rabbit intestinal microsomes; set-up: species or system Intestine
[3] = biological target: T1, Sterol O-acyltransferase 1 (Rattus norvegicus); assay: Percent change in plasma total cholesterol in an acute cholesterol-fed rat model of hypercholesterolemia, dose at 3 mg/kg; format: functional, organism-based; set-up: dose 3 mg/kg
[4] = tested on: Rattus norvegicus; assay: Percent change in non-HDL-C Dose at 30 mg/kg; format: functional
Summary of the method: (§2)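 Chronic rat model of pre-established hypercholesterolemia: 1 week on high-cholesterol diet, then compound dosed orally once daily for 1 week. Plasma total cholesterol, HDL-C and non-HDL-C expressed as percent change versus control; p < 0.05 flagged.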

[5] = biological target: T1, Sterol O-acyltransferase 1 (Rattus norvegicus); assay: (§3) Percent change in plasma TC in the chronic C-fed rat model of pre-established hypercholesterolemia. Dose at 30 mg/kg; format: functional, organism-based; set-up: dose 30 mg/kg; summary of the method: as §2
[6] = tested on: Rattus norvegicus; assay: Percent change in HDL-C,Dose at 30 mg/kg; format: functional; summary of the method: as §2
[7] = tested on: Rattus norvegicus; assay: Percent change in HDL-C,dose at 30 mg/kg; format: functional; summary of the method: as §2
[8] = tested on: Rattus norvegicus; assay: Percent change in non-HDL-C, dose at 30 mg/kg; format: functional; summary of the method: as §2
[9] = tested on: Rattus norvegicus; assay: Percent change in plasma TC in the chronic C-fed rat model of pre-established hypercholesterolemia. dose at 30 mg/kg; format: functional; summary of the method: as §2
[10] = tested on: Rattus norvegicus; assay: Percent change in HDL-CDose at 30 mg/kg; format: functional; summary of the method: as §2
[11] = tested on: Canis familiaris; assay: mean blood drug concentration in dog, compound Dose at 3 mg/kg; format: ADME, organism-based, Canis lupus familiaris; set-up: dose 3 mg/kg; settings: in vivo
Summary of the method: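 Cholesterol-fed Beagle dogs dosed at 3 mg/kg. Plasma drug measured by HPLC on a C8 column, acetonitrile/water 4:1 eluent, detection at 190 nm, with a related analog as internal standard. Quantitation limit 40 ng/mL; mean of 6 animals.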

[12] = tested on: Rattus norvegicus; assay: Percent change in non-HDL-C,Dose at 3 mg/kg; format: functional; summary of the method: as §2
[13] = tested on: Rattus norvegicus; assay: Percent change in HDL-C,Dose at 10 mg/kg; format: functional; summary of the method: as §2
[14] = tested on: Canis familiaris; assay: Percent change in plasma cholesterol in dog at 3 mg/kg; format: functional, Canis lupus familiaris
Summary of the method: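 Cholesterol-fed female Beagle dogs given bulk drug in capsules before meals, daily for 1 week, at 3 mg/kg po. Plasma total cholesterol compared before and after treatment as percent change; paired two-tailed t-test, n = 6.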

[15] = tested on: Rattus norvegicus; assay: Percent change in HDL-C,Dose at 3 mg/kg; format: functional; summary of the method: as §2
[16] = tested on: Rattus norvegicus; assay: Percent change in non-HDL-C,Dose at 10 mg/kg; format: functional; summary of the method: as §2
[17] = tested on: Rattus norvegicus; assay: Percent change in plasma TC in the chronic C-fed rat model of pre-established hypercholesterolemia. Dose at 10 mg/kg; format: functional; summary of the method: as §2
[18] = tested on: Rattus norvegicus; assay: Percent change in plasma TC in the chronic C-fed rat model of pre-established hypercholesterolemia, dose at 3 mg/kg; format: functional; summary of the method: as §2
[19] = tested on: Rattus norvegicus; assay: Percent change in non-HDL-C,Dose at 30 mg/kg; format: functional; summary of the method: as §2
[20] = tested on: Rattus norvegicus; assay: Percent change in HDL-Cdose at 30 mg/kg; format: functional; summary of the method: as §2
[21] = biological target: T2, Acyl-CoA:cholesterol acyltransferase (Oryctolagus cuniculus) (UniProt Q95214); assay: as §1; settings: Intestine, concentration not given here
T2 sequence (whole entry): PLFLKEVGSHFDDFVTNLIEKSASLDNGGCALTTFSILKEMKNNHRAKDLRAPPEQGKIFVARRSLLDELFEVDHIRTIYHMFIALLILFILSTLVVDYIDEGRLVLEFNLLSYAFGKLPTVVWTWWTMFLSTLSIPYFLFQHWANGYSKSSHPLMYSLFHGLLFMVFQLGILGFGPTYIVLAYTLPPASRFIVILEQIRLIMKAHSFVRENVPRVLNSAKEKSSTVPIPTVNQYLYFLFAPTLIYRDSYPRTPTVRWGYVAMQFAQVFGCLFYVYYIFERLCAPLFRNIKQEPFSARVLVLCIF
Summary of the method: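 ACAT activity in intestinal microsomes from cholesterol-fed rabbits, measured by incubation with 14C-labeled oleoyl-CoA; IC50 is the micromolar concentration giving 50% inhibition of enzyme activity.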

[22] = tested on: Rattus norvegicus; assay: Percent change in non-HDL-C,dose at 30 mg/kg; format: functional; summary of the method: as §2
[23] = tested on: Rattus norvegicus; assay: as §3; format: functional; summary of the method: as §2
[24] = tested on: Rattus norvegicus; assay: Percent change in plasma TC in the chronic C-fed rat model of pre-established hypercholesterolemia. Dose at 3 mg/kg; format: functional; summary of the method: as §2

SMILES	Delta TC [1] [%]	pIC50 [2]	Delta TC [3] [%]	further results
CCCCCCCCCCCCc1coc(NC(=O)Nc2c(C(C)C)cccc2C(C)C)n1	-55	7.20		
CCCCCCCCCCCCCc1nnc(NC(=O)Nc2c(C(C)C)cccc2C(C)C)o1	-62	7.74	-34	
CCCCCCCCCCCCc1cc(NC(=O)Nc2c(C(C)C)cccc2C(C)C)on1	-61	7.72	-58	Non-HDL-C [4]: -68%; Delta TC [5]: -56%; Delta HDL-C [6]: 100%
CC(C)c1cccc(C(C)C)c1NC(=O)Nc1nnn(CCCCCCCCCCCOC2CCCCO2)n1 (stereo not given)	-53	7.43	-28	
CCCCCCCCCCCCCc1cc(NC(=O)Nc2c(C(C)C)cccc2C(C)C)no1	-62	7.85	-59	Delta HDL-C [7]: 33%; Non-HDL-C [8]: -45%; Delta TC [9]: -40%
CCCCCCCCCCCCCc1cc(NC(=O)Nc2c(C(C)C)cccc2C(C)C)on1	-62	7.89	-51	Delta HDL-C [10]: 111%; Non-HDL-C [4]: -65%; Delta TC [5]: -53%
CCCCCCCCCCCCCCCCN1NN=C(NC(=O)Nc2c(C(C)C)cccc2C(C)C)N1	-67	7.24	-43	
CCCCCCCCCCCCCN1NN=C(NC(=O)Nc2c(C(C)C)cccc2C(C)C)N1	-67	8.05	-67	Plasma level [11]: 76.7 ng/mL; Non-HDL-C [12]: -47%; Delta HDL-C [13]: 113%; Delta plasma cholesterol [14]: -47%; Delta TC [5]: -66%; Delta HDL-C [15]: 21%; Non-HDL-C [16]: -73%; Delta TC [17]: -64%; Delta TC [18]: -52%; Non-HDL-C [19]: -76%; Delta HDL-C [6]: 113%
CCCCCCCCCCN1NN=C(NC(=O)Nc2c(C(C)C)cccc2C(C)C)N1	-62	7.85	-35	
CCCCCCCCCCc1cc(NC(=O)Nc2c(C(C)C)cccc2C(C)C)on1	-69	7.54	-61	Non-HDL-C [4]: -14%; Delta HDL-C [20]: -6%; Delta TC [9]: -13%
CCCCCCCCCCCN1NN=C(NC(=O)Nc2c(C(C)C)cccc2C(C)C)N1	-70	8.05	-63	
CCCCCCCCCCCCc1n[nH]c(NC(=O)Nc2c(C(C)C)cccc2C(C)C)n1	12	5.38		
CCCCCCCCCCCCCc1nnc(NC(=O)Nc2c(C(C)C)cccc2C(C)C)s1	-46	7.44		
CCCCCCCCCCCCCSc1n[nH]c(NC(=O)Nc2c(C(C)C)cccc2C(C)C)n1	12			
CCCCCCCCCCCc1csc(NC(=O)Nc2c(C(C)C)cccc2C(C)C)n1	-29	6.82		
CCCCCCCCCCCCN1NN=C(NC(=O)Nc2c(OC)cc(OC)cc2OC)N1	-75	7.18	-69	
CC(C)=CCC/C(C)=C/Cn1nnc(NC(=O)Nc2c(C(C)C)cccc2C(C)C)n1	-27	7.20		
CCCCCCCCCCCCCSc1nnc(NC(=O)Nc2c(C(C)C)cccc2C(C)C)n1C(C)=O	-21	6.17		
CCCCCCN1NN=C(NC(=O)Nc2c(C(C)C)cccc2C(C)C)N1	-59	7.14	-21	
CCCCCCCCCCc1sc(NC(=O)Nc2c(C(C)C)cccc2C(C)C)nc1C	-33	6.92		
CCCCN1NN=C(NC(=O)Nc2c(C(C)C)cccc2C(C)C)N1	-26	7.04		
CCCCCCCCCCn1nnnc1NC(=O)Nc1c(C(C)C)cccc1C(C)C	-65		-22	

SMILES	Delta TC [1] [%]	pIC50 [2]	Delta TC [3] [%]	further results
CCCCCCCCCCCCN1NN=C(CNC(=O)Nc2c(OC)cc(OC)cc2OC)N1	-40	6.82		
CCCCCCCCCCCCC[S+]([O-])c1n[nH]c(NC(=O)Nc2c(C(C)C)cccc2C(C)C)n1 (stereo not given)	-6	5.77		
CCCCCCCCCCCCn1cnnc1NC(=O)Nc1c(C(C)C)cccc1C(C)C	-28			
CC(C)c1cccc(C(C)C)c1NC(=O)NC1=NN(Cc2ccccc2)NN1	-27	6.43		
CCCCCCCCCCCCn1nnnc1NC(=O)Nc1c(OC)cc(OC)cc1OC				inhibition [21]: 28%
CCCCCCCCCCCCn1cnc(NC(=O)Nc2c(C(C)C)cccc2C(C)C)n1	-30	6.92		
CC(C)c1cccc(C(C)C)c1NC(=O)Nc1nnn(CCCCCCCCCCCO)n1	-28	7.49		
CC(C)c1cccc(C(C)C)c1NC(=O)Nc1nnn[nH]1		< 5.00		
CCCCCCCCCCCCn1cnc(NC(=O)Nc2c(C(C)C)cccc2C(C)C)c1		7.46		
CCCCCCCCCCCCn1nnnc1NC(=O)Nc1c(C(C)C)cccc1C(C)C	-57	6.68	-45	
CCCCCCCCCCCCN1NN=C(NC(=O)Nc2c(C(C)C)cccc2C(C)C)N1	-67	7.85	-61	Non-HDL-C [22]: -78%; Delta HDL-C [7]: 93%; Delta TC [23]: -69%; Plasma level [11]: 29.3 ng/mL; Non-HDL-C [12]: -47%; Delta HDL-C [13]: 87%; Delta plasma cholesterol [14]: -39%; Delta HDL-C [15]: 20%; Non-HDL-C [16]: -72%; Delta TC [17]: -64%; Delta TC [24]: -43%
CCCCCCCCCCCc1nnc(NC(=O)Nc2c(C(C)C)cccc2C(C)C)s1	-61	7.41		
CC(C)c1cccc(C(C)C)c1NC(=O)Nc1nn[nH]n1	-19			
CCCCCCCCCCCCN1NN=C(CNC(=O)Nc2c(C(C)C)cccc2C(C)C)N1	-58	7.92	-31	
CCCCCCCCCCCCCCc1cc(NC(=O)Nc2c(C(C)C)cccc2C(C)C)on1	-64	7.55	-44	Delta HDL-C [10]: 16%; Non-HDL-C [4]: -18%; Delta TC [5]: -16%
CCCCCCCCCc1nnc(NC(=O)Nc2c(C(C)C)cccc2C(C)C)s1	-39	6.82		
CCCCCCCCCCCCn1ncnc1NC(=O)Nc1c(C(C)C)cccc1C(C)C	-36	6.60		
CCCCCCCCCCCCCS(=O)(=O)c1n[nH]c(NC(=O)Nc2c(C(C)C)cccc2C(C)C)n1	-11	5.33		
CCCCCCCCN1NN=C(NC(=O)Nc2c(C(C)C)cccc2C(C)C)N1	-67	7.23	-24	
CCCCCCCCCN1NN=C(NC(=O)Nc2c(C(C)C)cccc2C(C)C)N1	-65	7.51	1	
COC(=O)CCCCCCCCCCN1NN=C(NC(=O)Nc2c(C(C)C)cccc2C(C)C)N1	-23	5.33		
